Test results from ChEMBL document CHEMBL5260793, “Novel pyrazolo[3,4-d]pyrimidine with 4-(1H-benzimidazol-2-yl)-phenylamine as broad spectrum anticancer agents: Synthesis, cell based assay, topoisomerase inhibition, DNA intercalation and bovine serum albumin studies” (Eur J Med Chem, 2017).
Calls of active or inactive are those of the source. No cut-off for these calls is given here.

Key:
[1] = Anticancer activity against human Non-small cell lung cancer cell line assessed as lethality incubated for 48 hrs by Sulphorhodamine B assay; assay type: functional
[2] = system: Panel melanoma (Carcinoma cell lines); experiment: Anticancer activity against human Panel melanoma (Carcinoma cell lines) assessed as total growth inhibition incubated for 48 hrs by Sulphorhodamine B assay; assay type: functional
How it was run: (§1)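 NCI-60 five-dose screen. Cells in RPMI 1640 with 5% FBS and 2 mM L-glutamine were plated at 5,000–40,000 cells/well and held 24 h before dosing. Compounds came from DMSO stocks and were given at five concentrations (10-fold or ½-log dilutions) for 48 h at 37 °C. Adherent cells were TCA-fixed and stained with SRB; A515 was read. GI50 was set from growth = 50% and TGI from Ti = Tz, using Tz/C/Ti.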

[3] = system: Panel renal (Carcinoma cell lines); experiment: Anticancer activity against human Panel renal (Carcinoma cell lines) assessed as cell growth inhibition incubated for 48 hrs by Sulphorhodamine B assay; assay type: functional; how it was run: as §1
[4] = Anticancer activity against human Non-small cell lung cancer cell line assessed as cell growth inhibition incubated for 48 hrs by Sulphorhodamine B assay; assay type: functional; how it was run: as §1
[5] = system: Panel colon (Carcinoma cell lines); experiment: Anticancer activity against human Panel colon (Carcinoma cell lines) assessed as total growth inhibition incubated for 48 hrs by Sulphorhodamine B assay; assay type: functional; how it was run: as §1
[6] = system: Calf thymus DNA; experiment: Binding affinity to calf thymus DNA assessed as hypochromicity at pH 7.4 at 10 uM by UV-vis absorption spectroscopy; assay type: nucleic-acid assay; conditions: Bos taurus
How it was run: (§2)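 Absorption titration at 300 K in a 1 cm cell, background subtracted. Compound was fixed (10 μM per legend; 20 μM in methods) with ct-DNA added up to 15–20 μM in 10 mM phosphate buffer, pH 7.4 (A260/A280 1.82). A buffer-addition control was run. K was taken from the 1/(Af−Aobs) vs 1/[DNA] fit.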

[7] = system: Panel prostate (Carcinoma cell lines); experiment: Anticancer activity against human Panel prostate (Carcinoma cell lines) assessed as lethality incubated for 48 hrs by Sulphorhodamine B assay; assay type: functional
[8] = system: Panel CNS (Carcinoma cell lines); experiment: Anticancer activity against human Panel CNS (Carcinoma cell lines) assessed as cell growth inhibition incubated for 48 hrs by Sulphorhodamine B assay; assay type: functional; how it was run: as §1
[9] = system: Panel leukemia (Carcinoma cell lines); experiment: Anticancer activity against human Panel leukemia (Carcinoma cell lines) assessed as total growth inhibition incubated for 48 hrs by Sulphorhodamine B assay; assay type: functional
[10] = system: Panel leukemia (Carcinoma cell lines); experiment: Anticancer activity against human Panel leukemia (Carcinoma cell lines) assessed as cell growth inhibition incubated for 48 hrs by Sulphorhodamine B assay; assay type: functional; how it was run: as §1
[11] = system: Calf thymus DNA; experiment: Binding affinity to calf thymus DNA assessed as maximum absorption wavelength shift at pH 7.4 at 10 uM by UV-vis absorption spectroscopy; assay type: nucleic-acid assay; conditions: Bos taurus; how it was run: as §2
[12] = system: Panel renal (Carcinoma cell lines); experiment: Anticancer activity against human Panel renal (Carcinoma cell lines) assessed as lethality incubated for 48 hrs by Sulphorhodamine B assay; assay type: functional

SMILES	LC50 (lethal concentration, 50% cell kill) [1] [µM]	TGI [2] [µM]	GI50 [3] [µM]	GI50 [4] [µM]	TGI [5] [µM]	Activity [6]	LC50 [7] [µM]	GI50 [8] [µM]	TGI [9] [µM]	GI50 [10] [µM]	Activity [11] [nm]	LC50 (50% lethal concentration) [12] [µM]
Fc1ccc(Nc2nc(Nc3ccc(-c4nc5ccccc5[nH]4)cc3)c3cn[nH]c3n2)cc1	32.5	3.74	1.84	2.11	3.83	Active	9.22	2.06	6.33	2.62	257	18.2
OCCN1CCN(c2nc(Nc3ccc(-c4nc5ccccc5[nH]4)cc3)c3cn[nH]c3n2)CC1	6.26	3.41	1.76	1.57	2.12	Active	5.97	1.47	1.22	0.44	259	5.85
